Data from ChEMBL document CHEMBL1212705, “Gene expression signatures and small-molecule compounds link a protein kinase to Plasmodium falciparum motility” (Nat Chem Biol, 2008).
Activity calls are given as the source filed them. The rule behind the calls is not given here.

Columns and labels:
[1] = Inhibition of GST-fused Plasmodium falciparum recombinant CDPK5 expressed in Escherichia coli Rosetta 2 assessed as inhibition of [gamma-33P]ATP incorporation into substrate peptide by scintillation counting
[2] = Cytotoxicity against human HeLa cells after 72 hrs by Cell Titer Glo assay; format: cell-based; details: read-out: ED50
Method in brief: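 Cells were seeded at 250 per well in DMEM with 5% FBS in 1,536-well plates, and compound was added the next day. Culture ran 72 h, matching the parasite proliferation assay. Viability was read by Cell Titer Glo luminescence, and EC50 was derived.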

[3] = tested on: Plasmodium falciparum; test: Binding affinity to Plasmodium falciparum PF14_0186 at 2.5 mM by LC/MS/MS analysis
Method in brief: (§1)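 P. falciparum parasite lysate was incubated with agarose-immobilized inhibitor and washed extensively. Retained proteins were eluted with urea, resolved by SDS-PAGE and identified by LC/MS/MS. In a competition arm, free inhibitor (2.5 mM) was added to the lysate before incubation with the beads under identical conditions.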

[4] = tested on: Plasmodium falciparum; test: Binding affinity to Plasmodium falciparum PF13_0304 at 2.5 mM by LC/MS/MS analysis; method in brief: as §1
[5] = tested on: Plasmodium falciparum; test: Binding affinity to Plasmodium falciparum PFI0235w at 2.5 mM by LC/MS/MS analysis; method in brief: as §1
[6] = tested on: Plasmodium falciparum; test: Binding affinity to Plasmodium falciparum PFI0875w at 2.5 mM by LC/MS/MS analysis; method in brief: as §1
[7] = tested on: Plasmodium yoelii; test: Antiplasmodial activity blood stage Plasmodium yoelii infected in BALB/c mice (Mus musculus) assessed as delay in onset of parasitaemia at 10 mg/kg, perorally BID for 6 days measured after 6 days post infection by Peter's test; format: functional, organism-based; design: dose 10 mg/kg
[8] = tested on: Plasmodium falciparum; test: Binding affinity to Plasmodium falciparum CDPK1 at 2.5 mM by LC/MS/MS analysis; method in brief: as §1
[9] = tested on: Plasmodium falciparum; test: Binding affinity to Plasmodium falciparum PF08_0054 at 2.5 mM by LC/MS/MS analysis; method in brief: as §1
[10] = tested on: Plasmodium falciparum; test: Binding affinity to Plasmodium falciparum PF10_0153 at 2.5 mM by LC/MS/MS analysis; method in brief: as §1
[11] = tested on: Plasmodium falciparum; test: Antiplasmodial activity against multidrug-resistant Plasmodium falciparum Dd2 after 72 hrs by SYBR green assay; format: functional, organism-based; details: Dd2, 72 h
Method in brief: (§2)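 Parasites grown in human O+ erythrocytes in RPMI with human serum and albumax. For the assay, serially diluted compounds were added to screening medium (RPMI, 4.16 mg/ml albumax) at 2.5% hematocrit and 0.3% parasitemia, then incubated 72 h in 93% N2/4% CO2/3% O2. DMSO served as baseline and uninfected erythrocytes as background. SYBR Green fluorescence was read at 520 nm to give EC50.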

[12] = tested on: Plasmodium falciparum; test: Binding affinity to Plasmodium falciparum PF14_0359 at 2.5 mM by LC/MS/MS analysis; method in brief: as §1
[13] = tested on: Plasmodium falciparum; test: Binding affinity to Plasmodium falciparum PF08_0003 at 2.5 mM by LC/MS/MS analysis; method in brief: as §1
[14] = tested on: Plasmodium falciparum; test: Antiplasmodial activity against multidrug-resistant Plasmodium falciparum FCB after 72 hrs by SYBR green assay; format: functional, organism-based; method in brief: as §2
[15] = tested on: Plasmodium falciparum; test: Binding affinity to Plasmodium falciparum MAL7P1.228 at 2.5 mM by LC/MS/MS analysis; method in brief: as §1
[16] = tested on: Plasmodium falciparum; test: Binding affinity to Plasmodium falciparum PFI0180w at 2.5 mM by LC/MS/MS analysis; method in brief: as §1
[17] = tested on: Toxoplasma gondii; test: Antimicrobial activity against Toxoplasma gondii […] infected in african green monkey BSC1 cells assessed as parasite invasion at 25 uM after 48 hrs by microscopy relative to control; format: functional, BSC-1
[18] = tested on: Plasmodium falciparum; test: Antiplasmodial activity against chloroquine-resistant Plasmodium falciparum W2 after 72 hrs by SYBR green assay; format: functional, organism-based; details: W2, 72 h; method in brief: as §2
[19] = tested on: Toxoplasma gondii; test: Antimicrobial activity against Toxoplasma gondii […] infected in african green monkey BSC1 cells assessed as parasite invasion at 12.5 uM after 48 hrs by microscopy relative to control; format: functional, BSC-1
[20] = tested on: Plasmodium falciparum; test: Binding affinity to Plasmodium falciparum PFF0160c at 2.5 mM by LC/MS/MS analysis; method in brief: as §1
[21] = Cytotoxicity against human HuH7 cells after 72 hrs by Cell Titer Glo assay; format: cell-based, Huh-7; details: read-out: ED50
Method in brief: (§3)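 Cells seeded at 250 per well in DMEM with 5% fetal bovine serum. Compound added the next day, followed by 72 h culture to match the parasite proliferation assay. Viability read by Cell Titer Glo luminescence.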

[22] = tested on: Plasmodium falciparum; test: Binding affinity to Plasmodium falciparum PFL1545c at 2.5 mM by LC/MS/MS analysis; method in brief: as §1
[23] = Cmax in BALB/c mouse at 20 mg/kg single oral dose after 24 hrs by LC/MS/MS analysis; details: in vivo
[24] = tested on: Plasmodium falciparum; test: Antimicrobial activity against Plasmodium falciparum schizonts infected in human erythrocytes assessed as minimal effect on parasite cell cycle at 450 nM treated 24 hrs after release of ring stage by microscopy
[25] = Cytotoxicity against human Hep2 cells after 72 hrs by Cell Titer Glo assay; format: cell-based, HEp-2; details: read-out: ED50; method in brief: as §3
[26] = tested on: Plasmodium falciparum; test: Binding affinity to Plasmodium falciparum PF10_0268 at 2.5 mM by LC/MS/MS analysis; method in brief: as §1
[27] = tested on: Plasmodium falciparum; test: Binding affinity to Plasmodium falciparum PF14_0393 at 2.5 mM by LC/MS/MS analysis; method in brief: as §1
[28] = tested on: Toxoplasma gondii; test: Antimicrobial activity against Toxoplasma gondii […] infected in african green monkey BSC1 cells assessed as parasite invasion at 100 uM after 90 mins by microscopy relative to control
[29] = tested on: Plasmodium falciparum; test: Binding affinity to Plasmodium falciparum PFL0185c at 2.5 mM by LC/MS/MS analysis; method in brief: as §1
[30] = tested on: Plasmodium falciparum; test: Binding affinity to Plasmodium falciparum PF13_0116 at 2.5 mM by LC/MS/MS analysis; method in brief: as §1
[31] = tested on: Plasmodium falciparum; test: Binding affinity to Plasmodium falciparum PF14_0096 at 2.5 mM by LC/MS/MS analysis; method in brief: as §1
[32] = tested on: Plasmodium falciparum; test: Binding affinity to Plasmodium falciparum PF11_0037 at 2.5 mM by LC/MS/MS analysis; method in brief: as §1
[33] = tested on: Plasmodium falciparum; test: Binding affinity to Plasmodium falciparum PF14_0541 at 2.5 mM by LC/MS/MS analysis; method in brief: as §1
[34] = tested on: Plasmodium falciparum; test: Antimicrobial activity against Plasmodium falciparum schizonts infected in human erythrocytes assessed as minimal effect on parasite cell cycle at 450 nM treated 36 hrs after release of ring stage by microscopy
[35] = tested on: Toxoplasma gondii; test: Antimicrobial activity against Toxoplasma gondii […] infected in african green monkey BSC1 cells assessed as parasite invasion at 6.25 uM after 48 hrs by microscopy relative to control; format: functional, BSC-1
[36] = tested on: Plasmodium falciparum; test: Binding affinity to Plasmodium falciparum PF13_0238 at 2.5 mM by LC/MS/MS analysis; method in brief: as §1
[37] = tested on: Plasmodium falciparum; test: Antimicrobial activity against Plasmodium falciparum 3D7 schizonts infected in human erythrocytes assessed as effect on parasitemia at 225 to 450 nM after 48 hrs by microscopy
[38] = tested on: Plasmodium falciparum; test: Binding affinity to Plasmodium falciparum PF14_0517 at 2.5 mM by LC/MS/MS analysis; method in brief: as §1
[39] = tested on: Plasmodium falciparum; test: Binding affinity to Plasmodium falciparum PF10_0363 at 2.5 mM by LC/MS/MS analysis; method in brief: as §1

For `N[C@H]1CC[C@H](Nc2nc(Nc3ccc(C(=O)N4CCCCC4)cc3)c3ncn(-c4cccc(F)c4)c3n2)CC1` [PURFALCAMINE], the IC50 [1] was over 3.5 µM, the CC50 at 72 h [2] was 7.03 µM and the Activity [3] was “inactive”. For the same compound, the Activity [4] was “inactive”, the Activity [5] was “inactive” and the Activity [6] was “inactive”. For the same compound, the Activity [7] was “Active”, the Activity [8] was “Active” and the Activity [9] was “inactive”. The Activity [10] was “inactive”, the EC50 [11] was 0.259 µM and the Activity [12] was “inactive”. The Activity [13] was “inactive”, the EC50 [14] was 0.169 µM and the Activity [15] was “inactive”. For the same compound, the Activity [16] was “inactive”, the Activity [17] was “<=20%” and the EC50 [18] was 0.179 µM. The Activity [19] was 20%, the Activity [20] was “inactive” and the CC50 at 72 h [21] was 5.48 µM. For the same compound, the Activity [22] was “inactive”, the Cmax [23] was 2600 nM and the Activity [24] was “Active”. The CC50 at 72 h [25] was 7.24 µM, the Activity [26] was “inactive” and the Activity [27] was “inactive”. The Activity [28] was “<=20%”, the Activity [29] was “inactive” and the Activity [30] was “inactive”. The Activity [31] was “inactive”, the Activity [32] was “inactive” and the Activity [33] was “inactive”. The Activity [34] was “Active”, the Activity [35] was 20% and the Activity [36] was “inactive”. The Activity [37] was “Active”, the Activity [38] was “inactive” and the Activity [39] was “inactive”.
